The values that follow come from ChEMBL document CHEMBL1122654, “Phosphorus analogues of gamma-aminobutyric acid, a new class of anticonvulsants” (J Med Chem, 1984).

The source made the active and inactive calls.

Data set [1] concerns Mus musculus. The data set can be described thus: In vivo anticonvulsant activity against pentylenetetrazole seizure threshold(SMC) in mice 0.5 hr after sc administration; indicates inactive at 600 mg/kg. The class given is functional, organism-based. Details: dose 600 mg/kg.
In data set [2] the test system is Mus musculus. Put plainly: In vivo neurotoxicity at 600 mg/kg, number of animals exhibiting neurotoxicity in the rotarod test / number of animals tested at 0.5 hr; 0/4. Format: toxicity, organism-based. Details: dose 600 mg/kg.
Data set [3] relates to Mus musculus. The data set can be described thus: In vivo neurotoxicity at 600 mg/kg, number of animals exhibiting neurotoxicity in the rotarod test / number of animals tested at 4 hr; 0/2. Format: toxicity, organism-based. Details: dose 600 mg/kg. In general terms: The rotarod test checks motor coordination on a turning rod.
The test system of data set [4] is Mus musculus. Put plainly: In vivo anticonvulsant activity against pentylene tetrazole seizure threshold(SMC) in mice 4 hr after sc administration; indicates inactive at 600 mg/kg. Format: functional, organism-based. Details: dose 600 mg/kg.
In data set [5] the test system is Mus musculus. Put plainly: In vivo anticonvulsant activity against electric shock induced seizures(MES) in mice 4 hr after ip administration; indicates inactive at 600 mg/kg. Format: functional, organism-based. Set-up: dose 600 mg/kg.
Data set [6] deals with GABA-A receptor; anion channel (Rattus norvegicus) (UniProt O09028+P15431+P18506+P18508+P19969+P20236+P23574+P23576+P28471+P28473+P30191+P62813+P63079+P63138+Q91ZM7+Q9ES14). The data set can be described thus: Displacement of [3H]-GABA from Gamma-aminobutyric acid A receptor binding sites in brain homogenates (relative to 1 mM GABA) at 100 uM. Format: tissue-based. A digest of the protocol: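 Male Sprague-Dawley rat brain, frozen, homogenized in 50 mM Tris-citrate (pH 7.1 at 4 °C). Membranes treated with 0.05% Triton X-100 for 30 min at 37 °C and resuspended at 0.5–1.0 mg/mL protein. Incubated with 8 nM [3H]GABA for 5 min at 4 °C, stopped by centrifugation, and counted by scintillation. Test concentration 100 µM. Expressed as percent of the inhibition given by 1 mM GABA. Mean of two experiments, each in triplicate.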

The target in data set [7] is GABA B receptor (Rattus norvegicus) (UniProt Q9Z0U4+O88871). Put plainly: Displacement of [3H]GABA from GABA-B binding sites in brain homogenates (relative to 100 uM baclofen) at 100 uM. The class given is tissue-based. A digest of the protocol: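 Rat brain membrane binding (male Sprague-Dawley) using 10 nM [3H]GABA, with 100 µM isoguvacine present to block GABA-A sites. Test concentration 100 µM. Percent inhibition expressed relative to 100 µM baclofen. Mean of two separate experiments, each in triplicate.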
A general note: Displacement assays read how much labelled ligand stays bound in the presence of the test substance.

In data set [8] the test system is Mus musculus. Put plainly: In vivo anticonvulsant activity against electric shock induced seizures(MES) in mice 0.5 hr after ip administration; indicates inactive at 600 mg/kg. Format: functional, organism-based. Details: dose 600 mg/kg.

For orientation: inhibition means the relative decrease from the control value, in per cent. A low value points to little suppression.

`NCCOP(=O)(O)c1ccccc1`: the Anticonvulsant activity result with Mus musculus [1], with Mus musculus [4], in the data set with Mus musculus [5] and in the data set on Mus musculus [8] was “inactive” in each case. For the same compound, the Toxicity with Mus musculus [2] and in the data set with Mus musculus [3] was 0 in each case. Besides, the inhibition in data set [6] is 15%; in data set [7], 16%.
